LGR2 inh: inhibitors of bursicon-induced Drosophila LGR2 receptor cAMP signaling | 0.35% of 380,000 active | HEK293 LGR2, CRE-luciferase, bursicon-stimulated, 4 h | inhibition, % at 9.99 µM | AID 720647;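 active = drop in luminescence signal, shown as inhibition above about 50% in the replicate tests, limit read from the data, passing the limit was not always enough; inconclusive = probably only some replicates passing the limit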;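 note: agonist challenge used bursicon conditioned medium at about half maximal strength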
EWS-Fli inh: inhibitors of EWS/Fli oncoprotein transcriptional activity; 0.67% of 350,000 active; inhibition, % at 12.6 µM; A673 NR0B1-luciferase reporter, viability-normalised;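 active = mean inhibition of at least 50% after viability correction, with every replicate also passing that limit; inconclusive = mean reaches 50% but only one of two replicates passes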;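 note: firefly luciferase signal divided by Alamar Blue viability fluorescence both relative to DMSO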
Ecoli rRNA inh: inhibitors of bacterial rRNA selective over humanized ribosomes. E. coli WT GFP vs humanized-ribosome RFP mutants, fluorescence, 24 h; hits give low values; DMSO median 0, no signal -100. GFP signal change (wild-type ribosome), % (concentration not given with the values). 1.6% of 350,000 active;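 active = significant combined selectivity score with lowered wild-type GFP, culture density cut under 30%, mutant RFP and density less affected; inactive = any of these conditions unmet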
E-selectin induc: induces E-selectin expression in human endothelial cells | HUVEC E-selectin immunofluorescence imaging; normalized: neutral wells 0, TNF-alpha wells 100 | activation, % at 7.58 µM | 0.37% of 260,000 active | AID 686992;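 active = mean E-selectin-positive cell signal at least 10% of the positive control, reached in at least 60% of replicates, without over 20% cell loss; inconclusive = no rule given, readout overlaps actives, possibly toxicity-flagged; inactive = the rest, including those meeting only one limit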
Target sequence (P16581 whole entry, looked up): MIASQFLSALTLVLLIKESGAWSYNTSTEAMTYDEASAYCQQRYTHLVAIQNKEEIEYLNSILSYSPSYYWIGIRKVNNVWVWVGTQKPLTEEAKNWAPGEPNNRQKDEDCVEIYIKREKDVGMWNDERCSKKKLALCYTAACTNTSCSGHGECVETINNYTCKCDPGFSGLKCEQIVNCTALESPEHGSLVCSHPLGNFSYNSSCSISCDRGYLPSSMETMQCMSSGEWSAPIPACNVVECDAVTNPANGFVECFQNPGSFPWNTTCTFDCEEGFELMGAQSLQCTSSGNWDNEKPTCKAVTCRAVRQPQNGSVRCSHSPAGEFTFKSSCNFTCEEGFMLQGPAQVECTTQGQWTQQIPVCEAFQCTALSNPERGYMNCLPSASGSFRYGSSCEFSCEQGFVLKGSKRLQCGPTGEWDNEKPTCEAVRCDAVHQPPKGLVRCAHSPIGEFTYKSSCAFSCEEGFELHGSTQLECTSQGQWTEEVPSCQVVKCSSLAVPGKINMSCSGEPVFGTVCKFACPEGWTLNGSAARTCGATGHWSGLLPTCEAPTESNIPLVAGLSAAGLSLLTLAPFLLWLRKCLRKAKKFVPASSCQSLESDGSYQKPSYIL
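material = human umbilical vein endothelial cells (HUVEC), E-selectin induction | quantity = 3,000 cells/well | medium = EGM-2 growth medium on 0.1% gelatin-coated wells | technique = immunofluorescence imaging | read-out basis = % PE-positive cells | control set = TNF-alpha positive control, DMSO neutral control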
A number is an active result; i = inactive; ? = inconclusive; nt = no result given; ! = a repeat was not active. Only some compounds are listed: those with a hit (about 2.4% of all), similar ones and a draw of the others.

SMILES	LGR2 inh	EWS-Fli inh	Ecoli rRNA inh	E-selectin induc
O=S(=O)(c1ccccc1)N1C[C@H]2[C@@H](c3ccccc31)[C@H](CO)N2Cc1ccc(F)cc1	i	i	i	i
c1cncc(C(c2nnnn2C2CCCCC2)N2CCCCC2)c1 (stereo unspecified)	i	i	-20	i
C[C@@H]1CN([C@H](C)CO)C(=O)c2cc(NS(C)(=O)=O)ccc2O[C@@H]1CN(C)C(=O)Nc1ccccc1	i	i	i	81.7
COc1ccc(C#Cc2ccc([C@@H]3[C@H]4CN(C(=O)Nc5ccccc5F)CC(=O)N4[C@H]3CO)cc2)cc1	i	i	i	i
Cc1ccc(OCC(=O)Nc2ccccc2N2CCCC2)c(C)c1	i	i	-27.1	nt
COC(=O)c1cc(NC(=O)CN(c2cccc(OC)c2)S(=O)(=O)c2ccccc2)ccc1Cl	i	i	i	nt
CC(=O)N1CC(=O)N2[C@H](CO)[C@H](c3ccc(-c4ccc(C)cc4)cc3)[C@@H]2C1	i	i	i	i
N/C(Cc1ccc(Cl)cc1Cl)=N\OC(=O)c1ccc(Br)o1	i	i	-22	i
C[C@@H]1CN([C@@H](C)CO)C(=O)c2cc(NS(=O)(=O)c3cccs3)ccc2O[C@@H]1CN(C)C(=O)Nc1ccc2c(c1)OCO2	i	i	i	36.0
O=C(Nc1cccc2cccnc12)c1cccc2ccccc12	i	i	i	nt
CC(C)NC(=O)Nc1ccc2c(c1)C(=O)N(C)[C@@H]1CC[C@@H](CC(=O)NCC(F)(F)F)O[C@@H]1CO2	i	i	i	105
CO[C@H]1CN(C)C(=O)c2ccc(NC(C)=O)cc2OC[C@@H](C)N(C(=O)c2ccc(F)cc2)C[C@@H]1C	i	i	i	i
O=C(c1ccc(F)cc1)C(CN1CCOCC1)c1ccccc1 (stereo unspecified)	58	57	i	nt
CCN1/C(=C/c2ccc3cccc(C)c3[n+]2CC)Sc2ccccc21	i	nt	nt	nt
CCN(CC)C1Oc2cc3c(cc2C(c2cc(OC)c(OC)c(OC)c2)C1C)OCO3 (stereo unspecified)	i	64	i	i
C#CCn1ccc(O)c(Cc2c(F)cccc2Cl)c1=O	i	i	i	nt
CCOC(=O)C(Cc1ccc(O)c([N+](=O)[O-])c1)N1C(=O)c2ccccc2C1=O (stereo unspecified)	i	i	-25.4	i
CC[n+]1c(/C=C/N(C)c2ccccc2)oc2ccccc21	i	i	-19	i
CC(C)NC(=O)Nc1ccc2c(c1)C(=O)N(C)[C@H]1CC[C@H](CC(=O)NCC(F)(F)F)O[C@@H]1CO2	i	i	i	i
COC(=O)c1ccc(COc2ccccc2/C=N/NS(=O)(=O)c2ccccc2)cc1	i	i	i	nt
CCOC(=O)C(=O)C1=CN(Cc2ccccc2)C=C(C#N)C1	i	i	i	52.0
Cc1cc(C(=O)CSc2nnc3ccccn23)c(C)n1-c1ccccc1	98	nt	nt	nt
O=C(Nc1nc2ccc(F)cc2s1)C1=COCCO1	63	69	-20	i
COc1ccc(C(=O)O)cc1S(=O)(=O)N(CCc1ccccc1)Cc1ccccc1	i	i	-36	i
Cc1ccc(S(=O)(=O)Nc2ccc3c(c2)CC(=O)N([C@H](C)CO)C[C@H](C)[C@H](CN(C)C(=O)NC(C)C)O3)cc1	i	i	i	i
SMILES	LGR2 inh	EWS-Fli inh	Ecoli rRNA inh	E-selectin induc
COc1cc(OC)cc(C(=O)N[C@H](C(=O)OCC(=O)Nc2ccc(C(C)C)cc2)C(C)C)c1	i	i	i	64
O=C(Nc1ccccc1)Nc1ncc([N+](=O)[O-])s1	65.4	i	i	nt
CCN(CC)CCCNc1oc(-c2cccc(Cl)c2)nc1C#N	i	nt	nt	nt
CCCCNC(=O)CSc1nc(CCC)nc2ccccc12	i	i	i	i
CCN(CC)S(=O)(=O)c1ccc(N2CCCC2)c(NC(=O)Cc2cc(OC)c(OC)c(OC)c2)c1	i	i	i	i
COc1ccc(-c2c(C(F)(F)F)nn(C)c2NC(=O)c2cccnc2)cc1	i	i	i	i
COc1ccc(O)c(/C=N/NC(=S)Nc2cccnc2)c1	i	i	-28	nt
COCC(=O)Nc1ccc2c(c1)OC[C@@H](C)N(C(=O)NC(C)C)C[C@H](C)[C@@H](OC)CN(C)C2=O	i	i	i	i
Cc1ccc(Nc2nc(-c3cccs3)cs2)nc1	i	i	i	nt
O=C(NCCCCc1ccccc1)c1ccccc1F	i	i	i	nt
C[C@@H]1CN([C@@H](C)CO)C(=O)c2cc(NC(=O)CCCN(C)C)ccc2O[C@@H]1CN(C)Cc1ccccc1	i	i	i	i
CC(=O)NC(Cc1c[nH]c2ccccc12)C(=O)NCCc1ccccn1 (stereo unspecified)	i	i	i	46
COc1ccc(N(Cc2cc(=O)[nH]c3ccccc23)C(=O)CCl)cc1	i	66	i	i
C/C(=N\NC(=O)c1cc(-c2ccc(Br)s2)[nH]n1)c1ccncc1	i	i	i	i
CC(C)CC#Cc1ccc2c(c1)O[C@@H](CN(C)C(=O)Cc1ccccc1)[C@@H](C)CN([C@@H](C)CO)S2(=O)=O	i	i	i	i
CCCNC(=O)N1CC2(CN(C(=O)CC)C2)c2c(n(C)c3cc(OC)ccc23)[C@@H]1CO	i	i	i	i
CCC(=O)N1CC2(C1)[C@@H](c1ccccc1)[C@H](CO)N2CCC(F)(F)F	i	i	i	i
COc1ccc(OC)c(C2CC(c3ccccc3)=NN2C(=S)Nc2ccccc2)c1 (stereo unspecified)	i	52.3	i	i

Assay outcomes deposited in PubChem by Broad Institute.
